Calls of active or inactive are those of the source. The rule behind the calls is not given here.
What was measured:
[1] = target: T1, Histone-lysine N-methyltransferase SMYD3 (Homo sapiens) (UniProt Q9H7B4); test: Inhibition of full length recombinant SMYD3 (unknown origin) at 50 uM measured for 1 hr by LC-ESI-MS analysis relative to control
T1 sequence (whole entry): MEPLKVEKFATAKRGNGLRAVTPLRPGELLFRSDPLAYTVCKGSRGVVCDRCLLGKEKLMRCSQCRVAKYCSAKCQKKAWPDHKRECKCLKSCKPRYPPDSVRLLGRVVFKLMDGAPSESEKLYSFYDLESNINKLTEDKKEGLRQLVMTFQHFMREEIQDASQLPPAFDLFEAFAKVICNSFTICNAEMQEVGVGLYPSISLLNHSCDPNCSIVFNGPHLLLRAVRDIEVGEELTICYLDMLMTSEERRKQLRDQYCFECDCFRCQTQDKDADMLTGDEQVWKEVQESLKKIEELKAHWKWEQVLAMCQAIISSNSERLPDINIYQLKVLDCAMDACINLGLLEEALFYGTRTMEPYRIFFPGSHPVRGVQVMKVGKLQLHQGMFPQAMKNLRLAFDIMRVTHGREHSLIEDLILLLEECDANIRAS
Outline: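 SMYD3 preincubated 1 h at 23 °C with compound (SMYD3 5 μM, compound 50 μM, 2% DMSO), or at 5 μM compound for 1 or 24 h. Stopped with H2O/AcCN/FA, peptide methylation quantified by LC-ESI-MS. Duplicate.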

[2] = target: T1, Histone-lysine N-methyltransferase SMYD3 (Homo sapiens); test: Binding affinity to full length recombinant SMYD3 (unknown origin) overexpressed in Escherichia coli Rosetta cells assessed as covalent adduct formation by SPR analysis
Outline: (§1)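 SPR on Biacore X100 at 15 °C: SMYD3 amine-coupled on CM5 chips at 6500–10000 RU, immobilised in HBS-T pH 7.4. Analysis buffer Tris-HCl 50 mM, NaCl 150 mM, 2 mM DTT, 0.05% Tween-20, 2% DMSO, pH 8.0, with or without SAM at saturating concentration. Equilibrium responses solvent-corrected.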

[3] = target: T1, Histone-lysine N-methyltransferase SMYD3 (Homo sapiens); test: Inhibition of SMYD3 in human MDA-MB-231 cells assessed as decrease in ERK1/2 phosphorylation upto 5 uM by immunoblotting analysis; assay type: cell-based; details: time 48-72 hrs, TDE = time-dependent effect
Outline: (§2)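 HCT116 or MDA-MB-231 cells treated with compound, DMSO as control. Whole-cell lysates in Tris/EDTA/NaCl/1% Triton X-100 with protease and phosphatase inhibitors. 20 μg protein run on 7.5% SDS-PAGE and blotted to nitrocellulose, probed for phospho-ERK1/2 (Thr202/Tyr204), total ERK1/2 and cleaved PARP, with actin as loading control.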

[4] = target: T1, Histone-lysine N-methyltransferase SMYD3 (Homo sapiens); test: Inhibition of SMYD3 in human HCT-116 cells assessed as decrease in ERK1/2 phosphorylation measured for 48 to 72 hrs by immunoblotting analysis; assay type: cell-based; details: dose <= 5.0 µM, time 48-72 hrs; outline: as §2
[5] = target: T1, Histone-lysine N-methyltransferase SMYD3 (Homo sapiens); test: Inhibition of SMYD3 in human MDA-MB-231 cells assessed as decrease in ERK1/2 phosphorylation measured for 48 to 72 hrs by immunoblotting analysis; assay type: cell-based; details: dose <= 5.0 µM, time 48-72 hrs; outline: as §2
[6] = target: T1, Histone-lysine N-methyltransferase SMYD3 (Homo sapiens); test: Inhibition of SMYD3 in human HCT-116 cells assessed as decrease in ERK1/2 phosphorylation upto 5 uM by immunoblotting analysis; assay type: cell-based; details: time 48-72 hrs, TDE = time-dependent effect; outline: as §2
[7] = target: T2, Histone-lysine N-methyltransferase SMYD3 (Homo sapiens, UniProt Q9H7B4); test: Binding affinity to full length recombinant SMYD3 (unknown origin) overexpressed in Escherichia coli Rosetta cells assessed as dissociation constant by SPR analysis; outline: as §1
T2 sequence (Q9H7B4 whole entry): T1 sequence (whole entry)

[8] = test system: MDA-MB-231; test: Antiproliferative activity against in human MDA-MB-231 cells assessed as reduction in cell viability measured after 48 hrs by trypan blue staining based phase contrast microscopic analysis; assay type: functional
Outline: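 MDA-MB-231 cells in DMEM with 10% FBS and penicillin/streptomycin at 37 °C, 5% CO2, treated 48 h at 5 μM (vehicle 0.5% DMSO, DMSO control). Floating plus trypsinized adherent cells pooled, mixed with 0.01% trypan blue, unstained and stained cells counted by phase-contrast microscopy, % viable cells calculated. Mean ± SD, n=3.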

[9] = target: T1, Histone-lysine N-methyltransferase SMYD3 (Homo sapiens); test: Inhibition of SMYD3 in human MDA-MB-231 cells assessed as decrease in cleaved PARP level at 5 uM measured for 48 to 72 hrs by immunoblotting analysis; assay type: cell-based; details: time 48-72 hrs; outline: as §2
[10] = target: T1, Histone-lysine N-methyltransferase SMYD3 (Homo sapiens); test: Inhibition of SMYD3 in human HCT-116 cells assessed as decrease in cleaved PARP level at 5 uM measured for 48 to 72 hrs by immunoblotting analysis; assay type: cell-based; details: time 48-72 hrs; outline: as §2
[11] = target: T1, Histone-lysine N-methyltransferase SMYD3 (Homo sapiens); test: Inhibition of full length recombinant SMYD3 (unknown origin) at 5 uM measured at 24 hrs by LC-ESI-MS analysis relative to control
[12] = test system: MDA-MB-231; test: Downregulation of c-MET mRNA expression in human MDA-MB-231 cells at 50 uM measured for 48 to 72 hrs by RT-qPCR analysis; assay type: functional, cell-based; details: time 48-72 hrs
Outline: (§3)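 MDA-MB-231 or SMYD3-knockout (CRISPR/Cas9) MDA-MB-231 cells in DMEM/10% FBS treated 48 h with 0.5–50 μM compound, or 72 h with reference inhibitor at 10–50 μM; DMSO control. Total RNA extracted with TRI reagent, CDK2, c-MET, FN1 and N-CAD transcripts measured by RT-qPCR and quantified by the ddCT method.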

[13] = test system: MDA-MB-231; test: Downregulation of N-cadherin mRNA expression in human MDA-MB-231 cells at 50 uM measured for 48 to 72 hrs by RT-qPCR analysis; assay type: functional, cell-based; details: time 48-72 hrs; outline: as §3
[14] = test system: MDA-MB-231; test: Downregulation of CDK2 mRNA expression in human MDA-MB-231 cells at 50 uM measured for 48 to 72 hrs by RT-qPCR analysis; assay type: functional, cell-based; details: time 48-72 hrs; outline: as §3
[15] = target: T2, Histone-lysine N-methyltransferase SMYD3; test: Inhibition of full length recombinant SMYD3 (unknown origin) measured at 24 hrs
[16] = test system: MDA-MB-231; test: Downregulation of FN1 mRNA expression in human MDA-MB-231 cells at 50 uM measured for 48 to 72 hrs by RT-qPCR analysis; assay type: functional, cell-based; details: time 48-72 hrs; outline: as §3
[17] = test system: MDA-MB-231; test: Effect on FN1 mRNA expression in SMYD3 knockout human MDA-MB-231 cells at 0.5 to 5 uM measured for 48 to 72 hrs by RT-qPCR analysis; assay type: functional, cell-based; details: dose 0.5-5 µM, time 48-72 hrs; outline: as §3
[18] = target: T1, Histone-lysine N-methyltransferase SMYD3 (Homo sapiens); test: Binding affinity to full length recombinant SMYD3 (unknown origin) at Cys186 residue overexpressed in Escherichia coli Rosetta cells assessed as covalent adduct formation at 1 to 100 uM measured for 24 hrs by LC-MS analysis relative to control; details: dose 1-100 µM
Outline: (§4)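 Recombinant SMYD3 expressed in E. coli Rosetta 2, final 10 μM, incubated at 23 °C in Tris 50 mM pH 8.0, 75 mM NaCl with compound at final 1, 10 or 100 μM, or equimolar 10 μM with sampling at 0–24 h. Samples DTT-denatured at 56 °C, iodoacetamide-alkylated, digested overnight with trypsin plus chymotrypsin at 30 °C, then analysed by LC-MS/MS on Q-ToF for adducted peptides. Triplicate.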

[19] = target: T1, Histone-lysine N-methyltransferase SMYD3 (Homo sapiens); test: Inhibition of SMYD3 in human HCT-116 cells assessed as increase in cleaved PARP level at 5 uM measured for 48 to 72 hrs by immunoblotting analysis; details: time 48-72 hrs
[20] = Stability in human plasma measured at 6 hrs by LC-MS analysis; assay type: ADME, cell-free
Outline: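 Compound spiked to final 10 μM into healthy-volunteer human plasma and held at 37 °C with gentle agitation. At 0–360 min, proteins precipitated with ice-cold acetonitrile containing propranolol internal standard. Supernatant dried, reconstituted, analysed by LC-MS with SIM (m/z 312; IS 260). Analyte/IS peak-area ratio followed over time, relative to time 0.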

[21] = test system: MDA-MB-231; test: Effect on N-cadherin mRNA expression in SMYD3 knockout human MDA-MB-231 cells at 0.5 to 5 uM measured for 48 to 72 hrs by RT-qPCR analysis; assay type: functional, cell-based; details: dose 0.5-5 µM, time 48-72 hrs; outline: as §3
[22] = target: T1, Histone-lysine N-methyltransferase SMYD3 (Homo sapiens); test: Binding affinity to full length recombinant SMYD3 (unknown origin) overexpressed in Escherichia coli Rosetta cells assessed as inactivation constant measured after 1 hr by LC-MS analysis
[23] = target: T1, Histone-lysine N-methyltransferase SMYD3 (Homo sapiens); test: Binding affinity to full length recombinant SMYD3 (unknown origin) at Cys186 residue overexpressed in Escherichia coli Rosetta cells assessed as covalent adduct formation at 1 to 100 uM by LC-MS analysis; details: dose 1-100 µM, time <= 24.0 hrs, TDE = time-dependent effect; outline: as §4
[24] = target: T1, Histone-lysine N-methyltransferase SMYD3 (Homo sapiens); test: Binding affinity to full length recombinant SMYD3 (unknown origin) overexpressed in Escherichia coli Rosetta cells assessed as Kinact/Ki ratio measured after 1 hr by LC-MS analysis
[25] = target: T1, Histone-lysine N-methyltransferase SMYD3 (Homo sapiens); test: Binding affinity to full length recombinant SMYD3 (unknown origin) at Cys186 residue overexpressed in Escherichia coli Rosetta cells assessed as covalent adduct formation at 1 to 100 uM measured after 1 hr by LC-MS analysis relative to control; details: dose 1-100 µM; outline: as §4
[26] = test system: MDA-MB-231; test: Downregulation of CDK2 mRNA expression in human MDA-MB-231 cells at 0.5 uM by RT-qPCR analysis; assay type: functional, cell-based; outline: as §3
[27] = test system: MDA-MB-231; test: Effect on c-MET mRNA expression in SMYD3 knockout human MDA-MB-231 cells at 0.5 to 5 uM measured for 48 to 72 hrs by RT-qPCR analysis; assay type: functional, cell-based; details: dose 0.5-5 µM, time 48-72 hrs; outline: as §3
[28] = target: T2, Histone-lysine N-methyltransferase SMYD3; test: Binding affinity to full length recombinant SMYD3 (unknown origin) overexpressed in Escherichia coli Rosetta cells assessed as inhibition constant measured after 1 hr by LC-MS analysis
[29] = test system: MDA-MB-231; test: Effect on CDK2 mRNA expression in SMYD3 knockout human MDA-MB-231 cells at 0.5 to 5 uM measured for 48 to 72 hrs by RT-qPCR analysis; assay type: functional, cell-based; details: dose 0.5-5 µM, time 48-72 hrs; outline: as §3
[30] = test system: MDA-MB-231; test: Downregulation of C-MET mRNA expression in human MDA-MB-231 cells at 0.5 uM by RT-qPCR analysis; assay type: functional, cell-based; outline: as §3
[31] = target: T1, Histone-lysine N-methyltransferase SMYD3 (Homo sapiens); test: Binding affinity to full length recombinant SMYD3 (unknown origin) at Cys186 residue overexpressed in Escherichia coli Rosetta cells assessed as covalent adduct formation measured for 24 hrs by LC-MS analysis; details: dose 1-100 µM; outline: as §4

Compound	inhibition [1] [%]	Activity [2]	inhibition [3]	inhibition [4]	inhibition [5]	inhibition [6]	Kd [7] [µM]	inhibition [9]	inhibition [11] [%]	IC50 [15] [µM]	Activity [31]	other results
Cc1cc(C(=O)N2CCC(NC(=O)CCl)CC2)no1	< 5	inactive	–	–	–	–	–	–	–	–	–	–
O=C(NC1CCNCC1)c1cc(C2CC2)on1	29.1	–	Tde	Dose-Dependent Effect	Dose-Dependent Effect	Tde	32	inactive	–	–	–	Activity [8]: inactive; inhibition [10]: inactive
O=C1Cc2cc(C(=O)N[C@H]3C[C@H]4CC[C@@H](C3)C4S(=O)(=O)CC3CCN(CCCC(F)(F)F)CC3)c(Cl)cc2N1 (some centres not stated)	100	–	–	–	–	–	–	–	50.2	0.689	–	Activity [12]: Active; Activity [13]: Active; Activity [14]: Active; Activity [16]: Active
O=C(NC1CCN(C(=O)CCl)CC1)c1cc(C2CC2)on1	92.1	Active	Tde	Dose-Dependent Effect	Dose-Dependent Effect	Tde	13	Active	85.6	0.37	Dose-Dependent Effect	Activity [17]: inactive; Activity [18]: 100%; inhibition [19]: Active; remaining at 6 h [20]: 76%; Activity [21]: inactive; Kinact [22]: 4.49 10^-4/s; Activity [23]: Tde; Ratio [24]: 73.5 M⁻¹ s⁻¹; Activity [25]: 50%; Activity [26]: Active; Activity [27]: inactive; Ki [28]: 6.11 µM; Activity [29]: inactive; Activity [30]: Active
O=C(CCl)NC1CCN(C(=O)c2cc(C3CC3)on2)CC1	14	Active	–	–	–	–	–	–	–	–	Dose-Dependent Effect	–
NC1CCN(C(=O)c2cc(C3CC3)on2)CC1	5	–	–	–	–	–	–	–	–	–	–	–
